Activity calls are given as the source filed them. How the calls were made is not given here.

This passage reports CC50, EC50 and Activity results from ChEMBL document CHEMBL1144182, “Antimicrobial and cytotoxic arylazoenamines. Part III: antiviral activity of selected classes of arylazoenamines” (Bioorg Med Chem, 2008).

The nature of data set [1]: Cytotoxicity against mock-infected human MT4 cells assessed as reduction in cell viability after 96 hrs by MTT assay. It counts as cell-based. In outline: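 Exponentially growing MT-4 cells seeded at 1 × 10^5 cells/mL in RPMI-1640 with 10% FCS, penicillin and streptomycin, with or without serial compound dilutions. Incubated at 37 °C, 5% CO2; viability read by MTT after 96 h. CC50 is the concentration reducing mock-infected cell viability by 50%.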

The nature of data set [2]: Cytotoxicity against mock-infected MDBK cells assessed as reduction in cell viability after 96 hrs by MTT assay. The settings on record: cattle. It counts as cell-based, Bos taurus. The gist of the method:
(§1)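 Cytotoxicity run in parallel with the antiviral assays. MDBK seeded at 6 × 10^5 and BHK at 1 × 10^6 cells/mL in maintenance medium with or without serial compound dilutions. Incubated 48–96 h at 37 °C, 5% CO2, then viability read by MTT. CC50 is the concentration reducing mock-infected cell viability by 50%.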

Data set [3] has as its system Bovine viral diarrhea virus 1. In words: Antiviral activity against BVDV infected in MDBK cells assessed as protection against virus-induced cytopathogenicity after 4 days by MTT assay. It counts as functional, organism-based. To be noted: Bovine viral diarrhea virus isolates and strains, 96 h. The gist of the method:
(§2)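 MDBK (BVDV) or BHK-21 (YFV) cells were seeded at 3 × 10^4 or 5 × 10^4 cells/well respectively and grown overnight to confluent monolayers at 37 °C in 5% CO2. Monolayers were infected at m.o.i. 0.01 in serum-free medium. After 1 h, MEM Earle's with 1% FCS was added, with or without serial compound dilutions. After 3–4 days at 37 °C, viability was read by MTT. EC50 was taken as 50% protection from virus-induced cytopathogenicity.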

Data set [4] can be described thus: Cytotoxicity against mock-infected BHK cells assessed as reduction in cell viability after 96 hrs by MTT assay. It counts as cell-based, Mesocricetus auratus. The settings on record: hamster. In outline: as §1
For a further data set, the system named is Yellow fever virus. In words: Antiviral activity against YFV infected in BHK21 cells assessed as protection against virus-induced cytopathogenicity after 4 days by MTT assay. It counts as functional, organism-based. The settings on record: BHK-21, 96 h. The gist of the method:
as §2

Data set [5] is described as follows: Cytotoxicity against mock-infected african green monkey Vero76 cells assessed as reduction in cell viability after 96 hrs by MTT assay. It counts as cell-based, Vero. The settings on record: chlorocebus sabaeus.
The test system of another data set is Coxsackievirus B2. As to the kind of experiment: Antiviral activity against CVB2 infected in Vero76 cells assessed as reduction in virus plaque formation after 4 days by MTT assay. The settings on record: Enterovirus B, Vero 76, 96 h. It counts as functional, organism-based.
The subject of data set [6] is Respiratory syncytial virus. As to the kind of experiment: Antiviral activity against RSV infected in Vero76 cells assessed as reduction in virus plaque formation after 4 days by MTT assay. It counts as functional, organism-based. To be noted: human respiratory syncytial virus, Vero 76, 96 h.
A further data set deals with Poliovirus 1. In words: Antiviral activity against Sb1 virus infected in Vero76 cells assessed as reduction in virus plaque formation after 4 days by MTT assay. It counts as functional, organism-based. The settings on record: Enterovirus C, Sabin, Vero 76, 96 h.
Data set [7] relates to Human immunodeficiency virus 1. In words: Antiviral activity against HIV1 infected in MT4 cells assessed as virus-induced cytopathogenicity after 4 days. It counts as functional, organism-based.
In the next data set the test system is Vaccinia virus. As to the kind of experiment: Antiviral activity against VV infected in Vero76 cells assessed as reduction in virus plaque formation after 4 days by MTT assay. It counts as functional, organism-based. To be noted: Orthopoxvirus vaccinia; Vero 76.
The subject of data set [8] is Vesicular stomatitis virus. In words: Antiviral activity against VSV infected in Vero76 cells assessed as reduction in virus plaque formation after 4 days by MTT assay. It counts as functional, organism-based. To be noted: Vero 76.

`FC(F)(F)c1cccc(/N=N\C2=C3CCCCN3CCC2)c1`: the CC50 at 96 h in data set [1] was 4 µM; in data set [2], 8 µM; in data set [4], 40 µM; in data set [5], more than 100 µM. Besides, the EC50 was more than 8 µM in data set [3]; more than 40 µM in the data set with Yellow fever virus; 21 µM with Coxsackievirus B2; more than 100 µM in data set [6]; more than 100 µM with Poliovirus 1. Further, the result (in data set [7]; in the data set on Vaccinia virus; in [8]) was inactive.
Take `C(=C\N1CCSCC1)/N=N/c1ccccc1`: the CC50 at 96 h is 19 µM in [1], 14 µM in data set [2], more than 100 µM in data set [4] and 30 µM in data set [5]. Besides, the EC50 in data set [3] was more than 14 µM; in the data set on Yellow fever virus, more than 100 µM; in the data set with Coxsackievirus B2 it was 6 µM; in data set [6], more than 30 µM; with Poliovirus 1, more than 30 µM. For the same molecule, the outcome (in [7]; in the data set with Vaccinia virus; in data set [8]) was inactive.
`O=[N+]([O-])c1ccc(N2CCN(/C=C/N=N/c3ccccc3)CC2)cc1`: the CC50 at 96 h in [1] worked out at 41 µM; in data set [2] it was 20 µM; in data set [4], 48 µM; in data set [5] it was 45 µM. Moreover, the EC50 in [3] is more than 20 µM; with Yellow fever virus, 12 µM; with Coxsackievirus B2 it was 14 µM; in data set [6], 13 µM; in the data set on Poliovirus 1 it was more than 45 µM. Also, the result (in data set [7]; in the data set on Vaccinia virus; in [8]) was inactive.
With `FC(F)(F)c1cc(/N=N\C2=C3CCCCN3CCC2)cc(C(F)(F)F)c1`, the CC50 at 96 h is 34 µM in data set [1], 31 µM in data set [2], 19 µM in data set [4] and 100 µM in data set [5]. For the same molecule, the EC50 in [3] is more than 31 µM; in the data set with Yellow fever virus, more than 19 µM; in the data set with Coxsackievirus B2 it was 41 µM; in [6] it was more than 100 µM; with Poliovirus 1 it was more than 100 µM. The outcome (in data set [7]; in the data set on Vaccinia virus; in [8]) was inactive.
For `CN1C=C(/N=N/c2cccc(Cl)c2)CCC1`, the CC50 at 96 h in data set [1] is more than 100 µM; in data set [2], 87 µM; in data set [4], 85 µM; in data set [5], 75 µM. The EC50 is 12 µM in data set [3]; more than 85 µM with Yellow fever virus; 34 µM with Coxsackievirus B2; 40 µM in data set [6]; more than 75 µM in the data set with Poliovirus 1. Besides, the result (in data set [7]; in the data set on Vaccinia virus; in data set [8]) was inactive.
In the case of `Clc1ccc(N2CCN(/C=C/N=N/c3ccccc3)CC2)cc1`, the CC50 at 96 h in [1] is 21 µM; in [2], 7.5 µM; in data set [4], 29 µM; in [5], 45 µM. Also, the EC50 in data set [3] is more than 7.5 µM; in the data set on Yellow fever virus, 7.5 µM; in the data set with Coxsackievirus B2 it was 7 µM; in [6], 7 µM; with Poliovirus 1 it was more than 45 µM. For the same molecule, the result (in data set [7]; in the data set on Vaccinia virus; in [8]) was inactive.
With `CN1C=C(/N=N/c2c(F)c(F)c(F)c(F)c2F)CCC1`, the CC50 at 96 h in [1], in data set [2], in data set [4] and in data set [5] was more than 100 µM in each case. Also, the EC50 (in data set [3]; in the data set on Yellow fever virus; in the data set with Coxsackievirus B2; in [6]; in the data set with Poliovirus 1) was more than 100 µM throughout. The outcome (in data set [7]; with Vaccinia virus; in data set [8]) was inactive.
On to `O=[N+]([O-])c1ccc(/N=N\C2=C3CCCCN3CCC2)cc1`, for which the CC50 at 96 h in [1] was 91 µM; in data set [2], more than 100 µM; in data set [4] it was more than 100 µM; in data set [5], 100 µM. The EC50 in [3] is 86 µM; in the data set with Yellow fever virus it was not below 100 µM; with Coxsackievirus B2, 26 µM; in data set [6] it was more than 100 µM; in the data set on Poliovirus 1, more than 100 µM. Moreover, the result (in data set [7]; with Vaccinia virus; in data set [8]) was inactive.
Regarding `c1ccc2c(/N=N\C3=C4CCCN4CCC3)cccc2c1`, the cytotoxic concentration (CC50) at 96 h in data set [1] stood at 18 µM; in [2] it was 91 µM; in [4], 51 µM; in [5] it was 90 µM. Moreover, the EC50 was 3.5 µM in data set [3]; more than 51 µM with Yellow fever virus; 44 µM in the data set on Coxsackievirus B2; more than 90 µM in data set [6]; more than 90 µM in the data set on Poliovirus 1. Besides, the result (in data set [7]; in the data set with Vaccinia virus; in data set [8]) was inactive.
`CN1C=C(/N=N/c2cccc(Br)c2)CCC1`: the CC50 at 96 h in [1], in [2], in data set [4] and in [5] was more than 100 µM throughout. Also, the EC50 in data set [3] was 19 µM; in the data set on Coxsackievirus B2, 27 µM; in data set [6] it was 18 µM; with Poliovirus 1, more than 100 µM. The result (in data set [7]; in the data set with Vaccinia virus; in data set [8]) was inactive.
As for `O=c1cnn([C@@H]2O[C@H](CO)[C@@H](O)[C@H]2O)c(=O)[nH]1` [6-AZAURIDINE], the CC50 at 96 h in data set [1] is 2 µM; in [2] it was more than 100 µM; in data set [4] it was more than 100 µM; in data set [5], 20 µM. Further, the EC50 in [3] is more than 100 µM; with Yellow fever virus, 26 µM; in the data set on Coxsackievirus B2, more than 20 µM; in [6], 1.2 µM; with Poliovirus 1 it was more than 20 µM.
`CN1C=C(/N=N/c2ccc(Cl)c(C(F)(F)F)c2)CCC1`: the half-maximal cytotoxic concentration (CC50) at 96 h came out at 62 µM in data set [1], 28 µM in [2], 44 µM in data set [4] and 90 µM in data set [5]. For the same molecule, the EC50 with Yellow fever virus is more than 44 µM; in the data set on Coxsackievirus B2, 34 µM; in [6], more than 90 µM; in the data set with Poliovirus 1, more than 90 µM. Besides, the result (in [7]; in the data set with Vaccinia virus; in data set [8]) was inactive.
With `C[C@@]1(O)[C@H](O)[C@@H](CO)O[C@H]1n1cnc2c(=O)[nH]c(N)nc21` [2'-B-METHYL-GUANOSINE], the CC50 at 96 h in data set [1] was more than 100 µM; in [2], more than 100 µM; in data set [4], 90 µM; in data set [5], more than 100 µM. In addition, the EC50 is 1.7 µM in data set [3]; 1 µM in the data set on Yellow fever virus; 20 µM with Coxsackievirus B2; more than 100 µM in [6]; more than 100 µM in the data set with Poliovirus 1.
